Screening results: PubChem BioAssay, several laboratories
TRPC4 block = blocks the mouse TRPC4 cation channel | HEK293 TRPC4beta/mu-opioid, DAMGO-evoked Fluo4 calcium flux; active compounds read low | actives 0.39% (n = 300,000) | B-score at 10 µM | Q9QUQ5;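 active = B-score over 3 SD under the library average, no early fluorescence shift, positive overall ratio signal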
Target sequence (Q9QUQ5 whole entry, looked up): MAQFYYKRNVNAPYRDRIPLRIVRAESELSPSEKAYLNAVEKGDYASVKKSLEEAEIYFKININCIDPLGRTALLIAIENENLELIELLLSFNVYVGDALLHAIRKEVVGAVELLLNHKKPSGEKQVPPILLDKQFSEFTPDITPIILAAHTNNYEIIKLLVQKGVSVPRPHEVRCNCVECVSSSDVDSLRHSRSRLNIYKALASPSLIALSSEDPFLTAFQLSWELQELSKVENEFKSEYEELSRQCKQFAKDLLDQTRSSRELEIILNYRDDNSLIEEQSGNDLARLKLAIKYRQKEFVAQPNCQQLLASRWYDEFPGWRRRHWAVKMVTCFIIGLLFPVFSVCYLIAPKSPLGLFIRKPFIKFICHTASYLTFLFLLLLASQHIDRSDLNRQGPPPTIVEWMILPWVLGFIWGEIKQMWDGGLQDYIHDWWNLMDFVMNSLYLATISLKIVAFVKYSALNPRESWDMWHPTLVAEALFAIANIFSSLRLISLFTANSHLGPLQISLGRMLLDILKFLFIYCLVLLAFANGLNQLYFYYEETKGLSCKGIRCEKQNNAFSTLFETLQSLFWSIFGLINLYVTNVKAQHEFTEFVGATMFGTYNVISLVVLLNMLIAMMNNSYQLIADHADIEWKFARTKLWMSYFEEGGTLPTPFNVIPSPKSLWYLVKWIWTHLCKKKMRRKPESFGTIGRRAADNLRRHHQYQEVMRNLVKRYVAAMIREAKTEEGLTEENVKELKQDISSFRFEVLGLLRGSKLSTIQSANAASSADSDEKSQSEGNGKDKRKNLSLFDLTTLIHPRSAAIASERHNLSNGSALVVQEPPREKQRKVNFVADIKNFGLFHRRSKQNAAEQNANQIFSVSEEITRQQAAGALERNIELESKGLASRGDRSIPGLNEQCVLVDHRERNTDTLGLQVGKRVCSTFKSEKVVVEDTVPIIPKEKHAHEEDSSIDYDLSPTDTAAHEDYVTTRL
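Assay system: HEK293 cells with stable TRPC4beta plus mu-opioid receptor expression; Probe or stimulus: DAMGO in two steps, submaximal then maximal; Dosing: single-point compound dosing; Measured by: Fluo4 calcium-dye fluorescence, kinetic read; Read-out basis: B score from integrated Fluo4 fluorescence ratio.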
TRPC4 potent = allosteric potentiators of mouse TRPC4 channel; actives 0.42% (n = 310,000); HEK293 TRPC4beta/mu-opioid, DAMGO EC20, Fluo-4 Ca2+ flux; active compounds read high; B-score at 10 µM; Q9QUQ5; AID 2227;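 active = B-score of calcium response area above 5 SD of library B-scores, with initial fluorescence ratio within 5 SD of library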;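 note: B-score of integrated fluorescence ratio over time as area under calcium response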
TRPC6 act = mouse TRPC6 channel activation; B-score at 10 µM; actives 0.13% (n = 310,000); AID 2550; Q61143; HEK293-TRPC6 membrane potential dye fluorescence; active compounds read high;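 active = B-score of the integrated fluorescence ratio above library mean plus 3 SD, and starting fluorescence ratio within library mean plus 5 SD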;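 note: higher score means more depolarization so channel activation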
TRPC6 inh = inhibitors of mouse TRPC6 channel. Q61143. HEK293-TRPC6, membrane potential dye, ACh-evoked depolarization; active compounds read low. B-score at 10 µM. actives 1.1% (n = 310,000). AID 2553;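 active = B-score under library mean minus 3 SD, initial fluorescence not abnormally high, positive integrated signal ratio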;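 note: B-score derived from integrated fluorescence ratio over the kinetic read; more negative B-score means stronger inhibition of depolarization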
TRPC4 agonist = TRPC4 (mouse) channel activation; HEK293 TRPC4beta/mu-opioid, Fluo4 calcium fluorescence; active compounds read high; Q9QUQ5; B-score at 10 µM; actives 0.49% (n = 310,000);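 active = B-score above 5 SD of library B-scores, and initial fluorescence ratio not above library mean plus 5 SD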;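 note: positive B-score marks a calcium rise read as TRPC4 activation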
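Material: HEK293 stable line with TRPC4beta plus mu-opioid receptor; technique: Fluo4 calcium-sensitive dye fluorescence, kinetic, 1 Hz baseline; timing: Fluo4 dye loading 45 min at room temperature, 110 s recording; controls: assay buffer as low control, maximal DAMGO as high control; read-out: integrated baseline-normalised fluorescence ratio, converted to per-well B score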
Platelet DG rel = platelet dense granule release activity; actives 0.22% (n = 300,000); inhibition, %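 (compounds screened at 7.5 µM in platelet-rich plasma)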; human platelet-rich plasma, SFLLRN dense granule ATP release, luminescence;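 active = mean replicate score, as percent of positive control, at or above 50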
TRPC4 sel inh 2 = second selectivity test of TRPC6 inhibitors: effect on mouse TRPC4. inhibition, % at 10 µM. actives 42% (n = 920). shares compounds with TRPC6 inh. AID 2776. HEK293 TRPC4/MOR, membrane potential dye fluorescence; channel activated by saturating DAMGO dose;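 active = compounds whose fluorescence signal differed from control wells by over 3 SD, either direction, in both duplicate plates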
TRPC4 spec = mouse TRPC4 off-target activity of TRPC6 inhibitors; shares compounds with TRPC6 inh; HEK293 TRPC4/mu-opioid, membrane potential fluorescence; activity change, negative = inhibition, % at 10 µM; actives 61% (n = 920); AID 2777;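 active = rise or fall in signal beyond 3 SD of buffer-only wells in both replicate plates, either sign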;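 note: integrated kinetic ratio of fluorescence range over baseline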
HEK293 MPD ctr 2-1 = second check of TRPC6 inhibitor effects in parental HEK293 cells; shares compounds with TRPC6 inh; parental HEK293 membrane potential dye fluorescence; maximal acetylcholine challenge after compound addition; signal change vs control, % at 10 µM; actives 31% (n = 920); AID 2779;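 active = membrane potential signal moving either way by over 3 SD of the maximum-effect control, in both duplicate plates, meaning non-specific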
HEK293 MPD ctr-1 = checks TRPC6 inhibitor effects in parental HEK293 cells; AID 2780; shares compounds with TRPC6 inh; membrane potential signal change, % at 10 µM; actives 60% (n = 920); parental HEK293 membrane potential dye fluorescence;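 active = membrane potential signal shifting up or down by more than 3 SD of buffer-only wells, on both duplicate plates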
HEK293 MPD ctr-2 = counter-screen for TRPC6 modulators: effect in parental HEK293 cells; shares compounds with TRPC6 inh; membrane potential dye fluorescence; membrane potential signal change, % at 10 µM; actives 51% (n = 2,400);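 active = membrane potential signal moves up or down beyond 5 SD from buffer-only wells, on both duplicate plates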
HEK293 MPD ctr 2-2 = parental HEK293 nonspecific activity of TRPC6 modulators, second screen. shares compounds with TRPC6 inh. membrane potential dye fluorescence; after compound, maximal acetylcholine stimulation. inhibition, % at 10 µM. actives 14% (n = 2,400). AID 488926;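 active = membrane potential signal drops by more than 5 SD from the mean control signal, in both duplicate plates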;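 note: plate controls were acetylcholine ECmax control wells for no effect and buffer only wells for full effect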
TRPC4 ctr mod = tests whether TRPC6 modulators also affect mouse TRPC4; actives 69% (n = 2,400); percent change from control (negative = decrease, positive = increase), % at 10 µM; shares compounds with TRPC6 inh; HEK293 TRPC4/mu-opioid, membrane potential fluorescence;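 active = membrane potential signal moved up or down beyond 5 SD of buffer control wells, in both duplicate plates, actives on both sides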;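 note: plate controls were assay buffer wells for no effect and DAMGO maximal-effect wells for full effect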
TRPC4 ctr inh 2 = second selectivity test of TRPC6 modulators against mouse TRPC4 | HEK293 TRPC4/mu-opioid, membrane potential dye fluorescence; stimulated with maximal-effect DAMGO | shares compounds with TRPC6 inh | inhibition, % at 10 µM | actives 55% (n = 2,400);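 active = drop in membrane potential signal beyond 5 SD of the control wells in both duplicate plates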;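 note: TRPC4 counter screen for TRPC6 hits run under conditions tuned for TRPC6 not TRPC4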
TRPC6 inh conf = mouse TRPC6 inhibitor confirmation. shares compounds with TRPC6 inh. HEK293-TRPC6, membrane potential dye, ACh-evoked depolarization. inhibition, % at 10 µM. actives 43% (n = 3,300). AID 488960;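 active = fluorescence ratio falls more than 5 SD below the full-stimulation control mean, in both duplicate runs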;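 note: integrated fluorescence ratio of peak minus minimum over baseline after agonist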
TRPC6 act conf = confirmation of mouse TRPC6 activators; shares compounds with TRPC6 inh; actives 11% (n = 2,800); AID 488961; activation, % at 10 µM; HEK293-TRPC6 membrane potential dye fluorescence, FDSS;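 active = ratio signal rise beyond 5 SD above unstimulated control wells' mean, seen in both duplicate runs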;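 note: plate controls were buffer EC0 wells for no effect and acetylcholine ECmax response for full effect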
An asterisk follows results filed as active; i = inactive; . = no result given. A selection: hits, their analogues and other compounds. The true share with any hit is near 2.5%.

SMILES | TRPC4 block | TRPC4 potent | TRPC6 act | TRPC6 inh | TRPC4 agonist | Platelet DG rel | HEK293 MPD ctr-2 | HEK293 MPD ctr 2-2 | TRPC4 ctr mod | TRPC4 ctr inh 2 | TRPC6 inh conf | TRPC6 act conf | others
CCCCCNc1nc2sc3c(c2c(=O)n1-c1cccc(Cl)c1)CCN(C)C3 | i | i | i | -5.5* | i | . | i | i | i | 68%* | 45%* | i
COCCNC(=O)/C(C#N)=C/c1ccc(N2CCOCC2)o1 | i | i | i | i | i | -4 | . | . | . | . | . | .
O=[N+]([O-])c1cc(NCCO)c(N2CCCCCC2)c2nonc12 | i | i | i | i | i | 4 | . | . | . | . | . | .
O=C(CCc1nnc2ccc(N3CCC4(CC3)OCCO4)nn12)Nc1ccc(F)cc1 | i | i | i | i | i | 20 | . | . | . | . | . | .
Cc1ccc(S(=O)(=O)n2[nH]c(=O)c(CCO)c2C)cc1 | i | i | i | i | i | -1 | . | . | . | . | . | .
O=C1C(NS(=O)(=O)c2cccs2)=C(N2CCN(Cc3ccccc3)CC2)C(=O)c2ccccc21 | i | i | i | -7.3* | i | 10 | -136%* | i | -36%* | 72%* | 58%* | i
O=C(Nc1ccc(Br)cc1)Nn1cnnc1 | i | i | i | i | i | -2 | . | . | . | . | . | .
CCCn1c(N)c(N(CCOC)C(=O)CSCC(=O)Nc2cccc(C)c2)c(=O)[nH]c1=O | i | i | i | i | i | 4 | . | . | . | . | . | .
COc1cccc(NC(=O)C(NC2CCCC2)c2ccccc2)c1 (stereo unspecified) | i | i | i | -9.6* | i | -25 | . | . | . | . | i | . | TRPC4 sel inh 2=i;TRPC4 spec=12%*;HEK293 MPD ctr 2-1=245%*;HEK293 MPD ctr-1=9.7%*
COc1ccc2ccccc2c1C1NC(=O)NC(C)=C1[N+](=O)[O-] (stereo unspecified) | i | i | i | i | i | -7 | . | . | . | . | . | .
COCCCNc1ccnc2c(Cl)cccc12 | i | i | i | -9* | i | 15 | -287%* | i | -44%* | 48%* | i | i
O=C(Cc1ccc([N+](=O)[O-])cc1)c1c(O)cc(O)cc1O | i | i | i | -5.5* | i | 2 | -62%* | i | -19%* | 52%* | 52%* | i
C=CCN(CC=C)C(=O)CN1C(=O)NC(c2ccccc2)(c2ccccc2)C1=O | i | i | i | i | i | 11 | . | . | . | . | . | .
CC(C)CCNC(=O)C(c1ccco1)N(Cc1ccc(F)cc1)C(=O)c1snc(C(N)=O)c1N (stereo unspecified) | i | i | i | i | i | 4 | . | . | . | . | . | .
O=C(CNC(=O)c1ccccc1F)N/N=C/c1cn[nH]c1-c1ccccc1 | i | i | i | -5.8* | i | 3 | i | i | i | i | i | .
C[N+](C)(C)CCOC(=O)C1(c2ccccc2)CCCC1 | i | i | i | -8.5* | i | 5 | . | . | . | . | 69%* | i | TRPC4 sel inh 2=i;TRPC4 spec=i;HEK293 MPD ctr 2-1=1.0%*;HEK293 MPD ctr-1=i
CSc1nc2ccc(NC(=O)c3ccc(=O)n(C)n3)cc2s1 | i | i | i | -5.1* | i | 37 | i | i | i | i | i | i
CCOc1ccc(N(C(=O)Cn2nnc3ccccc32)C(C(=O)NC(C)(C)CC)c2cccn2C)cc1 (stereo unspecified) | i | i | i | i | i | -32 | . | . | . | . | . | .
COc1ccc(Cn2c(-c3ccc(Br)cc3)c[n+]3ccccc23)cc1 | i | i | i | -13* | i | -2 | -269%* | i | -47%* | 48%* | 60%* | i
COC(=O)c1ccc(N2CCc3ccccc32)c([N+](=O)[O-])c1 | i | i | i | -5.3* | i | -6 | i | i | -16%* | 40%* | i | i
COc1ccc(-n2nnnc2/C=C\Nc2ccc(C)cc2)cc1 | i | i | i | i | i | -15 | . | . | . | . | . | .
O=C(CCNC(=O)C1CCN(S(=O)(=O)c2ccc(F)cc2)CC1)NCc1cccnc1 | i | i | i | i | i | 2 | . | . | . | . | . | .
CCCCn1cnc2sc3c(c2c1=N)CCCC3 | i | i | i | -7.1* | i | 2 | . | . | . | . | i | i | TRPC4 sel inh 2=62%*;TRPC4 spec=-17%*;HEK293 MPD ctr 2-1=i;HEK293 MPD ctr-1=-228%*
Cc1ccc(-c2c[n+](CC(=O)N3c4ccccc4Sc4ccccc43)c3n2CCC3)cc1 | i | i | i | -5.9* | i | -17 | i | i | -14%* | i | 71%* | i
S=C(NCCCN1CCOCC1)Nc1ccc(Cl)cc1Cl | i | i | i | -5.3* | i | 9 | i | i | i | i | i | i
